Published values collected from several papers.
Each line is one published result; the experiments were not run side by side.
Sample: plasma

Structure (SMILES) | species | route | dose | setting | AUC(0-inf) [ng·h/mL]
C[C@@]1(c2cc(NC(=O)c3ccc(C#N)cn3)ccc2F)C=CSC(N)=N1 | human | oral | 3 mg | single dose | 259
CCc1nc2c(C)cc(N3CCN(CC(=O)N4CC(O)C4)CC3)cn2c1N(C)c1nc(-c2ccc(F)cc2)c(C#N)s1 | human | oral | 300 mg | single dose, fed, healthy volunteers | 14900
O=C(Nc1c(Cl)cncc1Cl)c1ccc(OC(F)F)c(OCC2CC2)c1 | human | oral | 0.375 mg | single dose, fasted | 48.7
CO[C@H]1CC[C@H](N2C(=O)CNc3ncc(-c4ccc(C(C)(C)O)nc4)nc32)CC1 | human | oral | 7.5 mg | patients | 353
CN(C)CCCNC(=O)/C(=C/CCCCC(=O)NO)COc1cccc2ccccc12 | human | intravenous | 312.5 mg/m² | single dose | 72600
Cn1cc(-c2ccc(S(=O)(=O)[C@@H]3C[C@@H](C(=O)NC4(C#N)CC4)N(C(=O)C4(C(F)(F)F)CC4)C3)c(C(F)(F)F)c2)cn1 | human | oral | 1 mg | single dose, fasted, healthy volunteers | 44.9
CCCOc1ccc([C@H]2CNC(=O)N2c2ccc3[nH]cnc3c2)cc1 | human | oral | 200 mg | single dose, fasted, healthy volunteers | 2330
CC(C)n1cc(C#N)c2cc(-n3cc(C(=O)O)cn3)ccc21 | human | oral | 50 mg | single dose, fasted, healthy volunteers | 7120
COc1ccc([C@@H]2CN(C(=O)[C@@H](O)CO)C[C@@]2(C)[C@@H](C)O)cc1OC1CN(c2ccc(C)cn2)C1 | human | oral | 40 mg | single dose, healthy volunteers | 9000
CC(C)(O)c1ccccc1-c1ccc2[nH]c(/C=C/c3ccc(C(F)(F)F)cc3)nc2c1 | male human | oral | 50 mg | single dose, fasted, healthy volunteers | 7820
COc1ccc(-n2nc(C(N)=O)c3c2C(=O)N(c2ccc(N4CCCCC4=O)cc2)CC3)cc1 | male human | oral | 10 mg | single dose | 1630
CC(C)(Sc1ccncc1-c1ccc(C#N)c2ccccc12)C(=O)O | male human | oral | 20 mg | single dose, fed, healthy volunteers | 415
